ChEMBL document CHEMBL1158486, “Combining hit identification strategies: fragment-based and in silico approaches to orally active 2-aminothieno[2,3-d]pyrimidine inhibitors of the Hsp90 molecular chaperone” (J Med Chem, 2009)
Activity calls are given as the source filed them. No cut-off for these calls is given here.

Key:
[1] = Plasma protein binding in Sprague-Dawley rat at 5 uM after 6 hrs by equilibrium dialysis; format: ADME, cell-free; conditions: read-out: PPB (converted)
Procedure, shortened: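 Equilibrium dialysis of plasma spiked with compound at 5 μM, 6 h incubation. Plasma and buffer samples precipitated with acetonitrile, supernatants analysed by LC/MSMS. Percent bound = (1 − buffer/plasma) × 100.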

BT-474 [2] = assay: Depletion of CDK4 protein expression in human BT474 cells after 24 hrs by Western immunoblotting; format: functional, cell-based
Procedure, shortened: (§1)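 BT474 or HCT116 cells treated for 24 h at 25, 50, 100, 200 and 400 nM. Lysates prepared in 50 mM Tris-HCl with 2% SDS, pH 6.8, and protein measured by BCA. Equal loads run on SDS-PAGE and transferred to PVDF; probed with ECL detection, with GAPDH as loading control.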

HCT-116 [3] = assay: Induction of Hsp72 protein expression in human HCT116 cells after 24 hrs by Western immunoblotting; format: functional, cell-based; procedure, shortened: as §1
BT-474 [4] = assay: Depletion of HER2 protein expression in human BT474 cells at 25 nM after 24 hrs by Western immunoblotting; format: functional, cell-based; procedure, shortened: as §1
BT-474 [5] = assay: Depletion of HER2 protein expression in human BT474 cells at 50 nM after 24 hrs by Western immunoblotting; format: functional, cell-based; procedure, shortened: as §1
HCT-116 [6] = assay: Depletion of HER2 protein expression in human HCT116 cells at 25 nM after 24 hrs by Western immunoblotting; format: functional, cell-based
HCT-116 [7] = assay: Depletion of HER2 protein expression in human HCT116 cells at 100 nM after 24 hrs by Western immunoblotting; format: functional, cell-based
[8] = AUC last in BALB/c mouse at 10 mg/kg, po by LC-MS/MS analysis; format: ADME, organism-based; set-up: dose 10 mg/kg, route oral, time 0 - last; conditions: plasma
Procedure, shortened: (§2)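 Male Balb-c mice given a single 10 mg/kg oral gavage dose in 1% methyl cellulose (w/v); plasma from terminal blood samples quantified by LC-MS/MS, followed by pharmacokinetic analysis. LLoQ 50 ng/mL.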

[9] = Half life in BALB/c mouse at 10 mg/kg, po by LC-MS/MS analysis; format: ADME, organism-based; set-up: dose 10 mg/kg, route oral; conditions: in vivo; procedure, shortened: as §2
[10] = Antitumor activity against human WM266.4 cells xenografted in Ncr athymic mouse assessed as mean tumor weight at 100 mg/kg, po commenced 6 days after tumor cell inoculation and continued daily measured after 21 days relative to control; format: functional, WM 266-4
Procedure, shortened: (§3)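 Female Ncr athymic mice, 6-8 weeks old, inoculated bilaterally sc with 2 million WM266.4 cells. Oral gavage once daily at 50 or 100 mg/kg began on day 6, at about 5 mm mean tumor diameter; groups of 9-10. Vehicle was 10% DMSO, 5% Tween 20 and 85% saline; controls got vehicle. Some 100 mg/kg doses were skipped. Tumors measured three times weekly; excised and weighed on day 21.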

Mus musculus [11] = assay: Modulation of CDK4 protein expression in human WM266.4 cells xenografted in Ncr athymic mouse at 100 mg/kg, po commenced 6 days after tumor cell inoculation and continued daily for 21 days measured 24 hrs after final dose by Western immunoblotting; format: functional, organism-based; set-up: dose 100 mg/kg
[12] = Antitumor activity against human PC3LN3 cells xenografted in CrTac:Ncr-Fox1 nude athymic mouse assessed as local lymph node tumor weight at 50 mg/kg, po qd commenced 12 days after tumor cell inoculation measured after 14 days relative to control; format: functional
[13] = Antitumor activity against human PC3LN3 cells xenografted in CrTac:Ncr-Fox1 nude athymic mouse assessed as regional lymph node tumor weight at 50 mg/kg, po qd commenced 12 days after tumor cell inoculation measured after 14 days relative to control; format: functional
Mus musculus [14] = assay: Modulation of HER2 protein expression in human PC3LN3 cells xenografted in CrTac:Ncr-Fox1 nude athymic mouse at 100 mg/kg, po qd commenced 12 days after tumor cell inoculation measured for 14 days measured 24 hrs after final dose by Western immunoblotting; format: functional, organism-based; set-up: dose 100 mg/kg
Mus musculus [15] = assay: Modulation of RAF1 protein expression in human PC3LN3 cells xenografted in CrTac:Ncr-Fox1 nude athymic mouse at 100 mg/kg, po qd commenced 12 days after tumor cell inoculation measured for 14 days measured 24 hrs after final dose by Western immunoblotting; format: functional, organism-based; set-up: dose 100 mg/kg
[16] = Metabolic stability in Sprague-Dawley rat liver microsomes assessed as compound turnover at 1 uM after 10 mins in presence of NADPH relative to control without NADPH; format: ADME, Microsome; conditions: read-out: Stability
Procedure, shortened: (§4)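 Compound at 1 μM incubated 10 min with liver microsomes (0.5 mg/mL) ± 2 mM NADPH; microsome sources were human mixed pool, C57 mouse and SD rat. Reaction stopped by acetonitrile precipitation, supernatant analysed by LC/MSMS. Turnover expressed as percent of no-NADPH control, n = 3.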

[17] = Metabolic stability in human liver microsomes assessed as compound turnover at 1 uM after 10 mins in presence of NADPH relative to control without NADPH; format: ADME, Microsome; conditions: read-out: Stability; procedure, shortened: as §4
BT-474 [18] = assay: Reduction of HER2 protein expression in human BT474 cells at 4 times GI50 after 24 hrs by Western immunoblotting; format: functional, cell-based
Procedure, shortened: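 BT474 cells exposed 24 h to compound at 2, 4 or 8 times the cellular GI50. Lysates made in 50 mM Tris-HCl, 2% SDS pH 6.8 and protein assayed by BCA. Equal protein run on SDS-PAGE, transferred to PVDF, immunoblotted with ECL detection; GAPDH used as loading control.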

BT-474 [19] = assay: Antitumor activity against estrogen receptor and HER2 overexpressing human BT474 cells xenografted in Harlan HsdNpa athymic nude mouse assessed as tumor regression at 30 mg/kg, po qd; format: functional
Procedure, shortened: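 Female athymic nude mice carrying an estradiol pellet (25 μg/day) and implanted sc in the right flank with 5 × 10^6 BT-474 cells in Matrigel:HBSS (1:1). Treatment started once mean tumor volume reached about 100 mm3. Oral dosing at 30 mg/kg once daily, 10 mL/kg, in 0.5% sodium carboxymethylcellulose. Relative tumor volume and body weight tracked; SEM, one-way ANOVA with Dunnett's post hoc test.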

Mus musculus [20] = assay: Toxicity in Harlan HsdNpa athymic nude mouse assessed as change in body weight at 30 mg/kg, po qd; format: organism-based; set-up: dose 30 mg/kg, route oral; conditions: in vivo
Procedure, shortened: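 Female athymic nude mice with estradiol pellet and sc BT-474 cells (5×10^6 in Matrigel:HBSS) in the flank. Dosed orally once daily at 30 mg/kg in 0.5% sodium carboxymethylcellulose (10 mL/kg), starting at mean tumour volume ~100 mm3. Body weight change monitored as % during therapy.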

Mus musculus [21] = assay: Toxicity in Harlan HsdNpa athymic nude mouse assessed as survival at 30 mg/kg, po qd; format: organism-based; set-up: dose 30 mg/kg, route oral; conditions: in vivo
Procedure, shortened: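 Female Harlan HsdNpa athymic nude mice, implanted sc with a 17β-estradiol pellet (25 μg/day) 2–3 days before sc right-flank injection of 5 × 10^6 BT-474 cells in Matrigel:HBSS (1:1). Oral gavage at 30 mg/kg once daily in 0.5% sodium carboxymethylcellulose, started when mean tumor volume was about 100 mm3. Body weight was tracked during therapy, and survivors were scored per group of 8.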

Mus musculus [22] = assay: Inhibition of Hsp90 ATPase activity in estrogen receptor and HER2 overexpressing human BT474 cells xenografted in Harlan HsdNpa athymic nude mouse at 30 mg/kg, po qd; format: functional, organism-based; set-up: dose 30 mg/kg; conditions: BT-474
[23] = Antitumor activity against human WM266.4 cells xenografted in Ncr athymic mouse assessed as effect of relative tumor volume at 100 mg/kg, po commenced 6 days after tumor cell inoculation and continued daily measured after 21 days; format: functional, WM 266-4; procedure, shortened: as §3

SMILES: CCNC(=O)c1cc2c(-c3cc(OCCN(CC)CC)c(Cl)cc3Cl)nc(N)nc2s1
- fraction unbound at 6 h, 5 µM [1]: 0.099
- Activity (BT-474 [2]): Dose-dependent effect
- Activity (HCT-116 [3]): Dose-dependent effect
- Activity (BT-474 [4]): Active
- Activity (BT-474 [5]): Active
- Activity (HCT-116 [6]): inactive
- Activity (HCT-116 [7]): inactive
- AUC(0-t) [8]: 858 ng·h/mL
- half-life [9]: 2.2 h
- T/C [10]: 15.9%
- Activity (Mus musculus [11]): Active
- T/C [12]: 31.3%
- T/C [13]: 15.2%
- Activity (Mus musculus [14]): Active
- Activity (Mus musculus [15]): Active
- metabolised at 10 min, 1 µM [16]: 16.9%
- metabolised at 10 min, 1 µM [17]: 17.3%
- Activity (BT-474 [18]): Active
- Activity (BT-474 [19]): 28.4%
- Activity (Mus musculus [20]): -11%
- Activity (Mus musculus [21]): Toxic
- Activity (Mus musculus [22]): Active
- T/C [23]: 15.9%
